Measured values taken from ChEMBL document CHEMBL1799988, “Novel chalcone derivatives as potent Nrf2 activators in mice and human lung epithelial cells” (J Med Chem, 2011).
Blank lines part the entries; values can stand above or below the compound they belong to. The source made the active and inactive calls. No cut-off for these calls is given here.

Assays:
[1] = biological target: T1, Nuclear factor erythroid 2-related factor 2 (Homo sapiens) (UniProt Q16236); test: Induction of Nrf2-mediated GCLM gene expression in human BEAS2B cells at […] 24 hrs by RT-PCR analysis; format: functional, cell-based
T1 sequence (whole entry): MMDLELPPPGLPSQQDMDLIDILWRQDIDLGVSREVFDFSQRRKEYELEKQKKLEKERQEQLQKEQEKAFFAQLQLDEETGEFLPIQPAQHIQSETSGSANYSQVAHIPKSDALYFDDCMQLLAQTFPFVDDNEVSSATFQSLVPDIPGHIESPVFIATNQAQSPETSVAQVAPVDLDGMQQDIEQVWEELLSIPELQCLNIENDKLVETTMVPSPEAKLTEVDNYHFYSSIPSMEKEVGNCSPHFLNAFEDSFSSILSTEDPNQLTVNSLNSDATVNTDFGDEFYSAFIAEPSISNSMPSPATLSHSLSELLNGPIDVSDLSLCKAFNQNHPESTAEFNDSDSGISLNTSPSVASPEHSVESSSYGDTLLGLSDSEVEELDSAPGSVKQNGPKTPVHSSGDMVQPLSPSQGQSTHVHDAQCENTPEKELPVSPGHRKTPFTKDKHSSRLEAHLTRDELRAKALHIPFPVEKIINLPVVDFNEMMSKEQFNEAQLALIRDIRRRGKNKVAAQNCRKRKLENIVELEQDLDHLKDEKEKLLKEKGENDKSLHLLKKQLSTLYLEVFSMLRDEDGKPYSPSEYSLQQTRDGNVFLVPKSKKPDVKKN
How it was run: (§1)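 Beas-2B cells co-incubated with 10 µM compound with or without N-acetylcysteine (10 mM); cells harvested 24 h later. GCLM, NQO1 and HO-1 mRNA quantified by TaqMan qRT-PCR, normalized to β-actin. Representative of 3 independent experiments, triplicate wells.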

[2] = biological target: T1, Nuclear factor erythroid 2-related factor 2 (Homo sapiens); test: Induction of Nrf2-mediated NQO1 gene expression in human BEAS2B cells at […] 24 hrs by RT-PCR analysis; format: functional, cell-based; how it was run: as §1
[3] = biological target: T1, Nuclear factor erythroid 2-related factor 2 (Homo sapiens); test: Induction of Nrf2-mediated HO1 gene expression in human BEAS2B cells at […] 24 hrs by RT-PCR analysis; format: functional, cell-based; how it was run: as §1
[4] = biological target: T1, Nuclear factor erythroid 2-related factor 2 (Homo sapiens); test: Induction of Nrf2-mediated GCLM gene expression in human BEAS2B cells at 10 uM after 16 hrs by RT-PCR analysis relative to untreated control; format: functional, cell-based
How it was run: (§2)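 Beas-2B cells (DMEM:F12, 10% FBS) plated 24 h, then exposed to 10 µM compound in DMSO (final ≤0.1%) for 16 h; sulforaphane as positive control. Total RNA extracted, reverse transcribed with random hexamers, GCLM and NQO1 mRNA quantified by TaqMan qRT-PCR, fold change vs DMSO. Representative of 3 independent experiments, quadruplicate wells.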

[5] = biological target: T1, Nuclear factor erythroid 2-related factor 2 (Homo sapiens); test: Induction of Nrf2-mediated NQO1 gene expression in human BEAS2B cells at 10 uM after 16 hrs by RT-PCR analysis relative to untreated control; format: functional, cell-based; how it was run: as §2
[6] = Cytotoxicity against human BEAS2B cells assessed as cell viability after 24 hrs by MTT assay; format: cell-based, BEAS-2B; parameters: concentration or dose not given beside the values; settings: read-out: Activity
How it was run: (§3)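 Beas-2B cells treated with compound or DMSO vehicle (0.1%) for 24 h; MTT (5 mg/ml in serum-free medium) added for the last 4 h, formazan dissolved in DMSO after PBS wash, absorbance read at 570 nm. Viability also checked by trypan blue exclusion.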

Mus musculus [7] = test: Induction of Nrf2-mediated GCLM gene expression in small intestine of C57BL/6 mouse at 50 mg/kg, po administered as single dose measured after 24 hrs by RT-PCR analysis related to control; format: functional
How it was run: (§4)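 Male C57BL/6 mice (7 weeks, AIN 76A diet; n=4) given a single 50 mg/kg oral gavage of compound, sulforaphane, or vehicle (10% DMSO + 10% Cremophor EL + 80% PBS). Small intestine harvested 24 h later; GCLM and NQO1 mRNA measured by TaqMan qRT-PCR with β-actin normalization.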

Mus musculus [8] = test: Induction of Nrf2-mediated GCLM gene expression in small intestine of C57BL/6 mouse at 50 mg/kg, po administered as single dose measured after 24 hrs by RT-PCR analysis related to sulforaphane; format: functional; how it was run: as §4
Mus musculus [9] = test: Induction of Nrf2-mediated NQO1 gene expression in small intestine of C57BL/6 mouse at 50 mg/kg, po administered as single dose measured after 24 hrs by RT-PCR analysis related to control; format: functional; how it was run: as §4
Mus musculus [10] = test: Induction of Nrf2-mediated NQO1 gene expression in small intestine of C57BL/6 mouse at 50 mg/kg, po administered as single dose measured after 24 hrs by RT-PCR analysis related to sulforaphane; format: functional; how it was run: as §4
[11] = biological target: T1, Nuclear factor erythroid 2-related factor 2 (Homo sapiens); test: Induction of Nrf2-mediated NQO1 gene expression in human BEAS2B cells overexpressing ARE luciferase reporter plasmid after 16 hrs by chemiluminescence assay; format: functional, cell-based
How it was run: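 Beas-2B cells stably transfected with NQO1-ARE luciferase reporter (blasticidin 6 µg/ml selection) seeded at 10,000 cells/well for 16 h, then exposed to graded compound concentrations or DMSO for 16 h. Luciferase activity read by chemiluminescence as relative luminescence intensity. Representative of 3 independent experiments, quadruplicate wells.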

[12] = biological target: T1, Nuclear factor erythroid 2-related factor 2 (Homo sapiens); test: Induction of Nrf2-mediated GCLM mRNA expression in human BEAS2B cells after 24 hrs by RT-PCR analysis; format: functional, cell-based
How it was run: (§5)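 Beas-2B cells exposed for 24 h to 2.5, 5, 10 or 20 µM compound in DMSO (final ≤0.1%), sulforaphane as comparator. GCLM, NQO1 and HO1 mRNA measured by TaqMan qRT-PCR, normalized to β-actin. Representative of 3 independent experiments, triplicate wells.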

[13] = biological target: T1, Nuclear factor erythroid 2-related factor 2 (Homo sapiens); test: Induction of Nrf2-mediated NQO1 mRNA expression in human BEAS2B cells after 24 hrs by RT-PCR analysis; format: functional, cell-based; how it was run: as §5
[14] = biological target: T1, Nuclear factor erythroid 2-related factor 2 (Homo sapiens); test: Induction of Nrf2-mediated HO1 mRNA expression in human BEAS2B cells after 24 hrs by RT-PCR analysis; format: functional, cell-based; how it was run: as §5
[15] = biological target: T1, Nuclear factor erythroid 2-related factor 2 (Homo sapiens); test: Induction of Nrf2-mediated GCLM mRNA expression in human BEAS2B cells at 20 uM after 24 hrs by RT-PCR analysis; format: functional, cell-based; how it was run: as §5
[16] = Cytotoxicity against human BEAS2B cells assessed as cell viability at 20 uM after 24 hrs by MTT assay relative to sulforaphane; format: cell-based; settings: beas-2b; how it was run: as §3
[17] = biological target: T1, Nuclear factor erythroid 2-related factor 2 (Homo sapiens); test: Induction of Nrf2-mediated HO1 mRNA expression in human BEAS2B cells at 10 uM after 24 hrs by RT-PCR analysis relative to sulforaphane; format: functional, cell-based
[18] = biological target: T1, Nuclear factor erythroid 2-related factor 2 (Homo sapiens); test: Induction of Nrf2-mediated HO1 mRNA expression in human BEAS2B cells at 10 uM after 6 hrs by RT-PCR analysis relative to sulforaphane; format: functional, cell-based
How it was run: (§6)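 Time course in Beas-2B cells at 10 µM compound: GCLM, NQO1 and HO-1 mRNA measured 6, 12, 24 and 48 h after treatment by TaqMan qRT-PCR, β-actin normalization. Representative of 3 independent experiments, triplicate wells.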

[19] = biological target: T1, Nuclear factor erythroid 2-related factor 2 (Homo sapiens); test: Induction of Nrf2-mediated GCLM mRNA expression in human BEAS2B cells at 10 uM after 6 hrs by RT-PCR analysis; format: functional, cell-based; how it was run: as §6
[20] = biological target: T1, Nuclear factor erythroid 2-related factor 2 (Homo sapiens); test: Induction of Nrf2-mediated HO1 mRNA expression in human BEAS2B cells at 10 uM after 48 hrs by RT-PCR analysis relative to sulforaphane; format: functional, cell-based; how it was run: as §6
[21] = biological target: T1, Nuclear factor erythroid 2-related factor 2 (Homo sapiens); test: Induction of Nrf2-mediated GCLM mRNA expression in human BEAS2B cells at 10 uM after 48 hrs by RT-PCR analysis; format: functional, cell-based; how it was run: as §6
[22] = biological target: T1, Nuclear factor erythroid 2-related factor 2 (Homo sapiens); test: Induction of Nrf2-mediated NQO1 mRNA expression in human BEAS2B cells at 10 uM after 24 hrs by RT-PCR analysis relative to sulforaphane; format: functional, cell-based
[23] = biological target: T1, Nuclear factor erythroid 2-related factor 2 (Homo sapiens); test: Induction of Nrf2-mediated NQO1 mRNA expression in human BEAS2B cells at 10 uM after 48 hrs by RT-PCR analysis relative to sulforaphane; format: functional, cell-based; how it was run: as §6
[24] = biological target: T1, Nuclear factor erythroid 2-related factor 2 (Homo sapiens); test: Induction of Nrf2-mediated GCLM gene expression in human BEAS2B cells at 10 uM after 24 hrs by RT-PCR analysis in presence of 10 mM N-acetylcysteine; format: functional, cell-based; how it was run: as §1
[25] = biological target: T1, Nuclear factor erythroid 2-related factor 2 (Homo sapiens); test: Induction of Nrf2-mediated NQO1 gene expression in human BEAS2B cells at 10 uM after 24 hrs by RT-PCR analysis in presence of 10 mM N-acetylcysteine; format: functional, cell-based; how it was run: as §1
[26] = biological target: T1, Nuclear factor erythroid 2-related factor 2 (Homo sapiens); test: Induction of Nrf2-mediated HO1 gene expression in human BEAS2B cells at 10 uM after 24 hrs by RT-PCR analysis in presence of 10 mM N-acetylcysteine; format: functional, cell-based; how it was run: as §1
[27] = biological target: T1, Nuclear factor erythroid 2-related factor 2 (Homo sapiens); test: Induction of Nrf2-mediated NQO1 mRNA expression in human BEAS2B cells at 20 uM after 24 hrs by RT-PCR analysis

Activity [1]: inactive | Activity [2]: inactive | Activity [3]: inactive
Structure (SMILES): CC(=O)N[C@@H](CS)C(=O)O

fold change (FC) [4]: 4.5 | fold change (FC) [5]: 4.6 | Activity [11]: Dose-dependent effect | Activity [12]: Dose-dependent effect | Activity [13]: Dose-dependent effect | Activity [14]: Dose-dependent effect | fold change (FC) [15]: 5 | fold change (FC) [17]: 6 | fold change (FC) [18]: 150 | fold change (FC) [19]: 7 | Activity [20]: inactive | Activity [21]: inactive | Activity [22]: Active | Activity [23]: Active | Activity [24]: Active | Activity [25]: Active | Activity [26]: Active | fold change (FC) [27]: 10
Structure (SMILES): COc1ccccc1C(=O)/C=C/c1ccccc1C(F)(F)F
viability at 24 h [6]: 101% | fold change (FC) (Mus musculus [7]): 6 | fold change (FC) (Mus musculus [8]): 3 | fold change (FC) (Mus musculus [9]): 10 | fold change (FC) (Mus musculus [10]): 5 | Activity [16]: Non-toxic
